Experimental data: ChEMBL document CHEMBL1140689, “Benzyl amide-ketoacid inhibitors of HIV-integrase” (Bioorg Med Chem Lett, 2007)

biological target: not listed separately; experiment: Inhibition of HIV1 recombinant integrase; set-up: species or system Human immunodeficiency virus 1; conditions: not given
Method in brief: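 Strand-transfer scintillation proximity readout. 5 pmol biotin-labeled substrate DNA bound to 100 μg streptavidin SPA beads. Recombinant integrase (0.26 ng) loaded onto the beads for 90 min at 37 °C, and unbound enzyme washed off. Inhibitors then added with 0.1 fmol 33P-labeled target DNA. Reaction stopped with EDTA (10 mM final). Integration measured as scintillation CPM.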

| SMILES | IC50 |
| --- | --- |
| Cc1ccccc1CNC(=O)/C=C(\O)C(=O)O | 1300 nM |
| O=C(/C=C(\O)C(=O)O)NCc1cc(F)cc(F)c1 | 1700 nM |
| O=C(/C=C(\O)C(=O)O)NCc1ccc([N+](=O)[O-])cc1 | 2100 nM |
| O=C(/C=C(\O)C(=O)O)NCc1cccc(Cl)c1Cl | 200 nM |
| O=C(/C=C(\O)C(=O)O)NCc1ccccc1 | 300 nM |
| O=C(/C=C(\O)C(=O)O)NCc1cccc(F)c1 | 1200 nM |
| O=C(/C=C(\O)C(=O)O)NCc1ccc(F)cc1 | 200 nM |
| CN(Cc1ccc(F)cc1)C(=O)/C=C(\O)C(=O)O | 110 nM |
| O=C(/C=C(\O)C(=O)O)NCc1cccc(Cl)c1 | 600 nM |
| CC(C)(C)c1ccc(CNC(=O)/C=C(\O)C(=O)O)cc1 | 180000 nM |
| COc1ccc(CNC(=O)/C=C(\O)C(=O)O)c(OC)c1 | 7500 nM |
| COc1ccc(CNC(=O)/C=C(\O)C(=O)O)cc1Cl | 300 nM |
| Cc1ccc(CNC(=O)/C=C(\O)C(=O)O)cc1F | 200 nM |
| Cc1ccc(CNC(=O)/C=C(\O)C(=O)O)cc1 | 1400 nM |
| COc1ccccc1CNC(=O)/C=C(\O)C(=O)O | 500 nM |
| C[C@@H](NC(=O)/C=C(\O)C(=O)O)c1ccccc1 | > 300000 nM |
| C[C@H](NC(=O)/C=C(\O)C(=O)O)c1ccccc1 | 24000 nM |
| COc1cccc(CNC(=O)/C=C(\O)C(=O)O)c1 | 2400 nM |
| COc1ccc(CNC(=O)/C=C(\O)C(=O)O)cc1 | 4200 nM |
| O=C(/C=C(\O)C(=O)O)NCc1ccc(Cl)nc1 | 700 nM |
| O=C(/C=C(\O)C(=O)O)NCc1ccccc1F | 1800 nM |
| CC(NC(=O)/C=C(\O)C(=O)O)c1ccc(F)cc1 (centres undefined) | 3000 nM |
| O=C(/C=C(\O)C(=O)O)NCc1ccccc1Cl | 1700 nM |
| O=C(/C=C(\O)C(=O)O)NCc1ccc(Cl)cc1 | 1100 nM |
| O=C(/C=C(\O)C(=O)O)NCc1ccc(C(F)(F)F)cc1 | 9000 nM |
| Cc1cccc(CNC(=O)/C=C(\O)C(=O)O)c1 | 300 nM |

system: Human immunodeficiency virus 1; experiment: Antiviral activity against luciferase containing HIV1 NL4-3 virus in MT2 cells; assay type: functional, organism-based; conditions: Human immunodeficiency virus 1, NL4-3, MT2

| SMILES | EC50 |
| --- | --- |
| CC1(C)OC(=O)/C(=C/C(=O)NCc2ccc(F)cc2)O1 | 1200 nM |
| O=C(/C=C(\O)C(=O)O)NCc1ccc(F)cc1 | 5900 nM |
| CN(Cc1ccc(F)cc1)C(=O)/C=C(\O)C(=O)O | 600 nM |
